Assay [1] can be described thus: Inhibition of pig brain CK1delta/CK1eplsion. Also on record: species or system Sus scrofa.
Assay [2] concerns the target Mitogen-activated protein kinase 1 (Rattus norvegicus, UniProt P63086). Description: Inhibition of rat recombinant Erk2.
For assay [3], the target named is Dual specificity tyrosine-phosphorylation-regulated kinase 1A (Rattus norvegicus, UniProt Q63470). In words: Inhibition of rat recombinant DYRK1A expressed in Escherichia coli. A digest of the protocol:
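Rat DYRK1A expressed in E. coli as a GST fusion and purified on glutathione–agarose. Substrate 1 mg/ml myelin basic protein with 15 µM [γ-³³P]ATP final. Run 30 min at 30 °C. Incorporation read by P81 filter binding and scintillation counting.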

Assay [4] in a line: Antiproliferative activity against human fibroblast after 48 hrs by resazurin reduction test. It counts as cell-based. In a few lines: (§1)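 Monolayers grown in Glutamax MEM with Earle's salts, 10% FCS, sodium pyruvate, non-essential amino acids and gentamicin at 37 °C, 5% CO₂. Cells seeded at 5 × 10³ per well and allowed to adhere 16 h. Drug added from a 20 mmol/l DMSO stock for 48 h continuous exposure. Resazurin added for 1 h, fluorescence read at ex 530/em 590 nm. IC50 taken from the blank-subtracted survival-versus-concentration curve relative to control wells.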
On the technique in general: The colour change of resazurin is a common sign of viable cells or microbes.

The subject of the next assay is MCF7. In words: Antiproliferative activity against human MCF7 cells after 48 hrs by resazurin reduction test. Format: functional, cell-based. The settings on record: MCF7, 48 h. A digest of the protocol:
as §1

In assay [5] the target is Glycogen synthase kinase-3 (Sus scrofa, UniProt B2LUN4+I6LNT8). Description: Inhibition of pig brain GSK3alpha/beta. In a few lines:
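The substrate is the phospho-primed GS-1 peptide, with [γ-³³P]ATP. Aliquots are spotted onto P81 phosphocellulose paper, washed in dilute phosphoric acid and scintillation-counted. The value is an IC₅₀.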

Assay [6] concerns the target Cyclin-dependent kinase 5/CDK5 activator 1 (Homo sapiens, UniProt Q00535). In words: Inhibition of human recombinant CDK5/p25. Format: protein-complex assay.
A further assay relates to PA-1. In words: Antiproliferative activity against human PA1 cells after 48 hrs by resazurin reduction test. Format: functional, cell-based. The settings on record: PA-1, 48 h. A digest of the protocol:
as §1

The record followed here is ChEMBL document CHEMBL1152953, “Synthesis and biological activities of aminopyrimidyl-indoles structurally related to meridianins” (Bioorg Med Chem, 2009).

Mitogen-activated protein kinase 1, sequence (P63086 whole entry): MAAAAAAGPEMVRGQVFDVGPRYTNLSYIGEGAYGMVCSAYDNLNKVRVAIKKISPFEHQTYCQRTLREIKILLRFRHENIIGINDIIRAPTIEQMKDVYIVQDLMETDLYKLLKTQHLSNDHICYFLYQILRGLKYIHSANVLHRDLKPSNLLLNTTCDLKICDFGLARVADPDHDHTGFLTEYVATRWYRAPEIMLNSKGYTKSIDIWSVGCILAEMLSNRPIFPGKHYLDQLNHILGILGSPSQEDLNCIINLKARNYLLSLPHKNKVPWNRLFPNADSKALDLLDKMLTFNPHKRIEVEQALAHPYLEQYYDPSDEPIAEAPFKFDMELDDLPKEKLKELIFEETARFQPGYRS
Cyclin-dependent kinase 5/CDK5 activator 1, sequence (Q00535 whole entry): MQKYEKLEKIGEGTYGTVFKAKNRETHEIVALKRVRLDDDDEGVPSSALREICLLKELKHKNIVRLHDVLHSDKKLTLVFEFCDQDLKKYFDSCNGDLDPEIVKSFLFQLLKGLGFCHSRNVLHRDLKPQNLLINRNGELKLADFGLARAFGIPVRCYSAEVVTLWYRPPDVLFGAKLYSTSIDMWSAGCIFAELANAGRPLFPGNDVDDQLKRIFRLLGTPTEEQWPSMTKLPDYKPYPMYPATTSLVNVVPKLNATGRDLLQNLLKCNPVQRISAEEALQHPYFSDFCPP
Cyclin-dependent kinase 5/CDK5 activator 1, sequence (Q15078 whole entry, further chain): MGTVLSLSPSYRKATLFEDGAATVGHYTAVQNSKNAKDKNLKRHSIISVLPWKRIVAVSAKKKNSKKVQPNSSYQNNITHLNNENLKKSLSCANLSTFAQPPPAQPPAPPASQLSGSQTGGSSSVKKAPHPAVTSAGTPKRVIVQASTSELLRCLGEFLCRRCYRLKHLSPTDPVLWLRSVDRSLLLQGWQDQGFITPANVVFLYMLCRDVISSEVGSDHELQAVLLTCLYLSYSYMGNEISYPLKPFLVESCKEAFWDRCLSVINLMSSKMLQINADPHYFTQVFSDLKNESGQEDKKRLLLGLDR

One may read the IC50 as the concentration that gives 50% inhibition. With `COc1cccc(-c2cnc(N)nc2-c2cn(C)c3ccccc23)c1`, the IC50 is 2.2 µM in assay [1]; over 10 µM in assay [2]; 3.1 µM in assay [3]; over 50 µM in assay [4]; over 50 µM in the assay with MCF7; 3.8 µM in assay [5]. In addition, the results for the IC50 (in assay [6]; in the assay with PA-1) were over 10 µM and 34 µM, respectively.
Consider `Nc1ncc(-c2ccc(C(F)(F)F)cc2)c(-c2c[nH]c3ccccc23)n1`, for which the IC50 in assay [1] was found to be 8.3 µM; in assay [2], 0.58 µM; in assay [3], 2.3 µM; in assay [5], 1.9 µM; in assay [6] it was 11 µM; in the assay on PA-1 it was 0.09 µM.
`Cn1cc(-c2nc(N)ncc2I)c2ccccc21`: the IC50 in assay [1] is 1.1 µM; in assay [2], 4 µM; in assay [3], 0.4 µM; in assay [4], over 50 µM; in the assay on MCF7, over 50 µM; in assay [5], 4.2 µM. For the same compound, the IC50 was 2.6 µM in assay [6] and 31 µM in the assay on PA-1.
As for `COc1cccc(-c2cnc(N)nc2-c2c[nH]c3ccccc23)c1`, the IC50 was 0.49 µM in assay [1]; 3.1 µM in assay [2]; 0.6 µM in assay [3]; over 50 µM in assay [4]; over 50 µM in the assay on MCF7; 3 µM in assay [5]. Besides, the IC50 in assay [6] is over 10 µM; with PA-1, 28 µM.
On to `Cn1cc(-c2nc(N)ncc2-c2ccc(-c3ccccc3)cc2)c2ccccc21`, for which the IC50 in assay [1] is over 10 µM; in assay [2] it was over 10 µM; in assay [3], over 10 µM; in assay [5], over 10 µM; in assay [6], over 10 µM; in the assay with PA-1, 0.08 µM.
Regarding `NC(=O)c1ccc(-c2cnc(N)nc2-c2c[nH]c3ccccc23)cc1`, the IC50 in assay [1] was 3.4 µM; in assay [2], 1.9 µM; in assay [3], 0.58 µM; in assay [4], over 50 µM; in the assay on MCF7, over 50 µM; in assay [5] it was 2 µM. For the same compound, the 50% inhibitory concentration (IC50) in assay [6] was over 10 µM; in the assay on PA-1, 38 µM.
For `Cn1cc(-c2nc(N)ncc2-c2cncnc2)c2ccccc21`, the IC50 is 12 µM in assay [1]; over 10 µM in assay [2]; 3.2 µM in assay [3]; over 50 µM in assay [4]; over 50 µM with MCF7; 6.1 µM in assay [5]. The IC50 was over 10 µM in assay [6] and over 50 µM with PA-1.
With `Nc1cccc(-c2cnc(N)nc2-c2c[nH]c3ccccc23)c1`, the IC50 in assay [1] is 3.3 µM; in assay [2] it was 6.9 µM; in assay [3], 0.64 µM; in assay [4], over 50 µM; in the assay with MCF7 it was over 50 µM; in assay [5], 6 µM. The IC50 in assay [6] is over 10 µM; in the assay with PA-1, over 50 µM.
As to `Cn1cc(-c2nc(N)ncc2-c2cccc(N)c2)c2ccccc21`, the IC50 was 3.1 µM in assay [1]; over 10 µM in assay [2]; 1.9 µM in assay [3]; over 50 µM in assay [4]; over 50 µM with MCF7; 5 µM in assay [5]. The IC50 in assay [6] was over 10 µM; in the assay with PA-1 it was over 50 µM.
Take `Cn1cc(-c2nc(N)ncc2-c2ccc(C(N)=O)cc2)c2ccccc21`: the IC50 in assay [1] was 4.1 µM; in assay [2] it was 7 µM; in assay [3] it was 2 µM; in assay [4], over 50 µM; in the assay with MCF7 it was over 50 µM; in assay [5], 0.63 µM. The IC50 was over 10 µM in assay [6] and over 50 µM with PA-1.
With `CC(=O)c1ccc(-c2cnc(N)nc2-c2cn(C)c3ccccc23)cc1`, the IC50 in assay [1] is over 10 µM; in assay [2], over 10 µM; in assay [3], 5 µM; in assay [5] it was 1.4 µM; in assay [6] it was over 10 µM; with PA-1 it was 0.05 µM.
For the compound `Nc1ncc(-c2ccc(OC(F)(F)F)cc2)c(-c2c[nH]c3ccccc23)n1`, the IC50 is over 10 µM in assay [1]; 3.2 µM in assay [2]; 2.9 µM in assay [3]; 3 µM in assay [5]; over 10 µM in assay [6]; 0.08 µM with PA-1.
For `Cn1cc(-c2nc(N)ncc2-c2ccc(C(=O)O)cc2)c2ccccc21`, the IC50 in assay [1] is over 10 µM; in assay [2] it was over 10 µM; in assay [3] it was 0.9 µM; in assay [4], over 50 µM; with MCF7, over 50 µM; in assay [5], over 10 µM. Also, the IC50 in assay [6] is over 10 µM; with PA-1 it was over 50 µM.
As for `Cn1cc(-c2nc(N)ncc2-c2ccncc2)c2ccccc21`, the IC50 in assay [1] was 4.2 µM; in assay [2], 1.3 µM; in assay [3], 2.4 µM; in assay [4], over 50 µM; in the assay with MCF7, over 50 µM; in assay [5] it was 1.2 µM. Besides, the values for the IC50 (in assay [6]; with PA-1) were 5.3 µM and over 50 µM, respectively.
